Measurements as given in ChEMBL document CHEMBL3758168, “Hybrid triazoles: Design and synthesis as potential dual inhibitor of growth and efflux inhibition in tuberculosis” (Eur J Med Chem, 2016).
In brackets after ≈: the same amount, converted by molar mass.

Tests used:
[1] = test system: Mycolicibacterium smegmatis; assay: Anti-tubercular activity against Mycobacterium smegmatis MC2 155 ATCC 700084 after 3 days by microdilution method; format: functional; settings: MC2 155 ATCC 700084, 72 h
How it was run: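 M. smegmatis mc2155 grown in MB7H9 + 10% OADC at 37 °C with shaking to OD600 0.8. Inoculum set to 0.5 McFarland, diluted 1:100, and mixed 1:1 with two-fold serial dilutions in MB7H9. Plates incubated 3 days at 37 °C with growth and sterility controls. MIC taken as the lowest concentration with no visible growth.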

[2] = Cytotoxicity against human MDM assessed as cell viability after 3 days by Alamar blue dye-based fluorocytometric analysis relative to control; settings: 72 h
[3] = test system: Mycobacterium tuberculosis; assay: Anti-tubercular activity against Mycobacterium tuberculosis H37Rv ATCC 27294T after 7 days by mircodilution method; format: functional; settings: 168 h
How it was run: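 H37Rv grown static in MB7H9 + 10% OADC at 37 °C to OD600 0.8, then diluted to about 10^5 cells/ml. Mixed 1:1 with two-fold serial dilutions in MB7H9/OADC and incubated 7 days at 37 °C. MTT added to final 2.5% and plates incubated overnight. MIC is the lowest concentration with no colour change. Run in triplicate.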

SMILES	MIC [1] [µg/mL]	IC50 [2] [µg/mL]	MIC [3] [µg/mL]
CCOC(=O)CC(=O)CSc1nnc(COc2ccccc2C2=NOC(c3ccc(Cl)cc3Cl)C2)n1NC(C)=O (stereo unspecified)	512 (≈ 844 µM)	–	–
CCSc1nnc(COc2ccccc2C2=NOC(c3ccc(Cl)cc3Cl)C2)n1NC(=O)CCl (stereo unspecified)	512 (≈ 947 µM)	–	–
CSc1nnc(COc2ccccc2C2=NOC(c3ccc(Cl)cc3Cl)C2)n1NC(=O)CCl (stereo unspecified)	32 (≈ 60.7 µM)	2.7 (≈ 5.12 µM)	–
C/C=C/Sc1nnc(COc2ccccc2C2=NOC(c3ccc(Cl)cc3Cl)C2)n1NC(=O)CCl (stereo unspecified)	> 512	–	–
C/C=C/Sc1nnc(COc2ccccc2C2=NOC(c3ccc(Cl)cc3Cl)C2)n1NC(C)=O (stereo unspecified)	512 (≈ 988 µM)	–	–
CCCCSc1nnc(COc2ccccc2C2=NOC(c3ccc(Cl)cc3Cl)C2)n1NC(=O)c1ccccc1 (stereo unspecified)	64 (≈ 107 µM)	2.5 (≈ 4.19 µM)	–
C/C=C/Sc1nnc(COc2ccccc2C2=NOC(c3ccc(Cl)cc3Cl)C2)n1NC(=O)c1ccccc1 (stereo unspecified)	128 (≈ 221 µM)	–	–
Nn1c(S)nnc1COc1ccccc1C1=NOC(c2ccc(Cl)cc2Cl)C1 (stereo unspecified)	2 (≈ 4.58 µM)	87.3 (≈ 200 µM)	–
CC(=O)Nn1c(COc2ccccc2C2=NOC(c3ccc(Cl)cc3Cl)C2)nnc1SCC(C)C (stereo unspecified)	> 256	–	–
O=C(CCl)Nn1c(S)nnc1COc1ccccc1C1=NOC(c2ccc(Cl)cc2Cl)C1 (stereo unspecified)	16 (≈ 31.2 µM)	3.2 (≈ 6.24 µM)	–
CCSc1nnc(COc2ccccc2C2=NOC(c3ccc(Cl)cc3Cl)C2)n1NC(=O)c1ccccc1 (stereo unspecified)	4 (≈ 7.04 µM)	1.8 (≈ 3.17 µM)	–
CCOC(=O)CSc1nnc(COc2ccccc2C2=NOC(c3ccc(Cl)cc3Cl)C2)n1NC(=O)c1ccccc1 (stereo unspecified)	64 (≈ 102 µM)	–	–
CSc1nnc(COc2ccccc2C2=NOC(c3ccc(Cl)cc3Cl)C2)n1NC(C)=O (stereo unspecified)	32 (≈ 65 µM)	2.7 (≈ 5.48 µM)	–
CC(C)CSc1nnc(COc2ccccc2C2=NOC(c3ccc(Cl)cc3Cl)C2)n1NC(=O)CCl (stereo unspecified)	1020 (≈ 1800 µM)	–	–
CCCCSc1nnc(COc2ccccc2C2=NOC(c3ccc(Cl)cc3Cl)C2)n1NC(C)=O (stereo unspecified)	32 (≈ 59.9 µM)	2.6 (≈ 4.86 µM)	–
CCCCSc1nnc(COc2ccccc2C2=NOC(c3ccc(Cl)cc3Cl)C2)n1NC(=O)CCl (stereo unspecified)	32 (≈ 56.2 µM)	2.8 (≈ 4.92 µM)	–
CC(=O)Nn1c(S)nnc1COc1ccccc1C1=NOC(c2ccc(Cl)cc2Cl)C1 (stereo unspecified)	8 (≈ 16.7 µM)	1.3 (≈ 2.72 µM)	–
CCOC(=O)CSc1nnc(COc2ccccc2C2=NOC(c3ccc(Cl)cc3Cl)C2)n1NC(C)=O (stereo unspecified)	> 64	–	–

SMILES	MIC [1] [µg/mL]	IC50 [2] [µg/mL]	MIC [3] [µg/mL]
CSc1nnc(COc2ccccc2C2=NOC(c3ccc(Cl)cc3Cl)C2)n1NC(=O)c1ccccc1 (stereo unspecified)	32 (≈ 57.7 µM)	2.2 (≈ 3.97 µM)	–
C=CCSc1nnc(COc2ccccc2C2=NOC(c3ccc(Cl)cc3Cl)C2)n1NC(=O)CCl (stereo unspecified)	256 (≈ 463 µM)	–	–
O=C(CCl)Nn1c(COc2ccccc2C2=NOC(c3ccc(Cl)cc3Cl)C2)nnc1Sc1ccccc1 (stereo unspecified)	128 (≈ 217 µM)	–	–
C=CCSc1nnc(COc2ccccc2C2=NOC(c3ccc(Cl)cc3Cl)C2)n1NC(=O)c1ccccc1 (stereo unspecified)	128 (≈ 221 µM)	–	–
CC(=O)Nn1c(COc2ccccc2C2=NOC(c3ccc(Cl)cc3Cl)C2)nnc1Sc1ccccc1 (stereo unspecified)	> 512	–	–
C=CCSc1nnc(COc2ccccc2C2=NOC(c3ccc(Cl)cc3Cl)C2)n1NC(C)=O (stereo unspecified)	256 (≈ 494 µM)	–	–
O=C(Nn1c(S)nnc1COc1ccccc1C1=NOC(c2ccc(Cl)cc2Cl)C1)c1ccccc1 (stereo unspecified)	32 (≈ 59.2 µM)	1.7 (≈ 3.15 µM)	–
CCOC(=O)CC(=O)CSc1nnc(COc2ccccc2C2=NOC(c3ccc(Cl)cc3Cl)C2)n1NC(=O)CCl (stereo unspecified)	128 (≈ 200 µM)	–	–
CCOC(=O)CSc1nnc(COc2ccccc2C2=NOC(c3ccc(Cl)cc3Cl)C2)n1NC(=O)CCl (stereo unspecified)	128 (≈ 214 µM)	–	–
CCOC(=O)CC(=O)CSc1nnc(COc2ccccc2C2=NOC(c3ccc(Cl)cc3Cl)C2)n1NC(=O)c1ccccc1 (stereo unspecified)	512 (≈ 766 µM)	–	–
O=C(Nn1c(COc2ccccc2C2=NOC(c3ccc(Cl)cc3Cl)C2)nnc1Sc1ccccc1)c1ccccc1 (stereo unspecified)	256 (≈ 415 µM)	–	–
CC(C)CSc1nnc(COc2ccccc2C2=NOC(c3ccc(Cl)cc3Cl)C2)n1NC(=O)c1ccccc1 (stereo unspecified)	512 (≈ 858 µM)	–	–
NCC[C@H](O)C(=O)N[C@@H]1C[C@H](N)[C@@H](O[C@H]2O[C@H](CN)[C@@H](O)[C@H](O)[C@H]2O)[C@H](O)[C@H]1O[C@H]1O[C@H](CO)[C@@H](O)[C@H](N)[C@H]1O [AMIKACIN]	–	–	2 (≈ 3.42 µM)
CC[n+]1c(-c2ccccc2)c2cc(N)ccc2c2ccc(N)cc21.[Br-] [HOMIDIUM BROMIDE]	–	–	12.5
NNC(=O)c1ccncc1 [ISONIAZID]	–	–	0.1 (≈ 0.729 µM)
CC1COc2c(N3CCN(C)CC3)c(F)cc3c(=O)c(C(=O)O)cn1c23 (stereo unspecified) [OFLOXACIN]	–	–	2 (≈ 5.53 µM)
CO[C@H]1/C=C/O[C@@]2(C)Oc3c(C)c(O)c4c(O)c(c(/C=N/N5CCN(C)CC5)c(O)c4c3C2=O)NC(=O)/C(C)=C\C=C\[C@H](C)[C@H](O)[C@@H](C)[C@@H](O)[C@@H](C)[C@H](OC(C)=O)[C@@H]1C [RIFAMPIN]	–	–	1 (≈ 1.22 µM)
